From ChEMBL document CHEMBL4813946, “Discovery of novel 4-azaaryl-N-phenylpyrimidin-2-amine derivatives as potent and selective FLT3 inhibitors for acute myeloid leukaemia with FLT3 mutations” (Eur J Med Chem, 2021)
The source made the active and inactive calls. No cut-off for these calls is given here.

How the values were obtained:
[1] = target: Cyclin-dependent kinase 2/cyclin E1 (Homo sapiens, UniProt P24941); assay: Inhibition of CDK2/cyclin E (unknown origin) using histone 1 protein substrate incubated for 120 mins measured after 40 mins incubation under dark by ADP-glo based luminescence assay; assay type: protein-complex assay
Summary of the method: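 In-house ADP-Glo assay with 2 mM DMSO stocks. Kinases were CDK1/cyclin B at 1 nM, CDK2/cyclin E1 at 10 nM and CDK7/cyclin H/MAT1 at 40 nM. Substrate was histone 1 for CDK1 and CDK2, and a RNA pol II CTD peptide for CDK7. Compound at 8–10 concentrations, 1:3 serial, final DMSO 0.5%. Reactions ran 60–120 min at room temperature, then ADP-Glo reagent 40 min in the dark, then detection reagent 40 min, read by luminescence. Ki was derived from IC50 by Cheng-Prusoff.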

[2] = target: Receptor-type tyrosine-protein kinase FLT3 (Homo sapiens, UniProt P36888, D835Y); assay: Inhibition of FLT3 D835Y mutant (unknown origin) incubated for 120 mins by ADP-glo based luminescence assay
[3] = target: Receptor-type tyrosine-protein kinase FLT3 (Homo sapiens, UniProt P36888, F594-R595INSR); assay: Inhibition of FLT3 F594_R595insR mutant (unknown origin) incubated for 120 mins by ADP-glo based luminescence assay
K562 = assay: Antiproliferative activity against human K562 cells harboring FLT3 knockout gene assessed as reduction in cell viability after 72 hrs by resazurin assay; assay type: functional
Summary of the method: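 Cells seeded and pre-incubated 24 h at 37 °C, 5% CO2, then given a five-fold dilution series of compound (from 10 mM DMSO stock) in medium, in triplicate. Resazurin added after 72 h exposure, 4 h in dark at 37 °C. Fluorescence read at 570/585 nm, normalised to DMSO vehicle. GI50 by non-linear regression; mean ± SD of at least two replicates.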

MV4-11 [4] = assay: Induction of apoptosis in human MV4-11 cells assessed as necrotic cells at 1 x GI50 concentration incubated for 24 hrs by annexin V-FITC and propidium iodide staining based flow cytometry (reference value: 0.75 %); assay type: functional
MV4-11 [5] = assay: Induction of apoptosis in human MV4-11 cells assessed as viable cells at 1 x GI50 concentration incubated for 24 hrs by annexin V-FITC and propidium iodide staining based flow cytometry (reference value: 84.68 %); assay type: functional
MV4-11 [6] = assay: Induction of apoptosis in human MV4-11 cells assessed as viable cells at 5 x GI50 concentration incubated for 24 hrs by annexin V-FITC and propidium iodide staining based flow cytometry (reference value: 84.68 %); assay type: functional
MV4-11 [7] = assay: Induction of apoptosis in human MV4-11 cells assessed as necrotic cells at 10 x GI50 concentration incubated for 24 hrs by annexin V-FITC and propidium iodide staining based flow cytometry (reference value: 0.75 %); assay type: functional
MV4-11 [8] = assay: Induction of apoptosis in human MV4-11 cells assessed as late apoptotic cells at 20 x GI50 concentration incubated for 24 hrs by annexin V-FITC and propidium iodide staining based flow cytometry (reference value: 12.45 %); assay type: functional
MV4-11 [9] = assay: Induction of apoptosis in human MV4-11 cells assessed as necrotic cells at 5 x GI50 concentration incubated for 48 hrs by annexin V-FITC and propidium iodide staining based flow cytometry (reference value: 0.45 %); assay type: functional
MV4-11 [10] = assay: Induction of apoptosis in human MV4-11 cells assessed as necrotic cells at 20 x GI50 concentration incubated for 48 hrs by annexin V-FITC and propidium iodide staining based flow cytometry (reference value: […] %); assay type: functional
U-937 [11] = assay: Induction of apoptosis in human U937 cells assessed as late apoptotic cells at 1 x GI50 concentration incubated for 24 hrs by annexin V-FITC and propidium iodide staining based flow cytometry (reference value: 10.30 %); assay type: functional
U-937 [12] = assay: Induction of apoptosis in human U937 cells assessed as early apoptotic cells at 5 x GI50 concentration incubated for 24 hrs by annexin V-FITC and propidium iodide staining based flow cytometry (Rvb =1.81 %); assay type: functional
U-937 [13] = assay: Induction of apoptosis in human U937 cells assessed as early apoptotic cells at 10 x GI50 concentration incubated for 24 hrs by annexin V-FITC and propidium iodide staining based flow cytometry (reference value: 1.81 %); assay type: functional
U-937 [14] = assay: Induction of apoptosis in human U937 cells assessed as early apoptotic cells at 20 x GI50 concentration incubated for 24 hrs by annexin V-FITC and propidium iodide staining based flow cytometry (reference value: 1.81 %); assay type: functional
U-937 [15] = assay: Induction of apoptosis in human U937 cells assessed as necrotic cells at 20 x GI50 concentration incubated for 24 hrs by annexin V-FITC and propidium iodide staining based flow cytometry (reference value: 10.30 %); assay type: functional
U-937 [16] = assay: Induction of apoptosis in human U937 cells assessed as viable cells at 20 x GI50 concentration incubated for 24 hrs by annexin V-FITC and propidium iodide staining based flow cytometry (reference value: 85.68 %); assay type: functional
[17] = target: Receptor-type tyrosine-protein kinase FLT3 (Homo sapiens) (UniProt P36888); assay: Inhibition of FLT3-mediated signalling pathway in human MV4-11 cells assessed as inhibition of STAT5 phosphorylation upto 20 x GI50 concentration incubated for 6 hrs by western blot analysis; assay type: cell-based
Summary of the method: (§1)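 Cells lysed in phosphate lysis buffer with protease inhibitors and protein quantified. Western blots probed phospho and total STAT5, AKT, ERK, S6RP and eIF4E, plus full-length and cleaved PARP and caspase-3, with β-actin as loading control. At least two independent experiments.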

[18] = target: Receptor-type tyrosine-protein kinase FLT3 (Homo sapiens) (UniProt P36888); assay: Inhibition of FLT3-mediated signalling pathway in human MV4-11 cells assessed as inhibition of eIF4E phosphorylation upto 20 x GI50 concentration incubated for 6 hrs by western blot analysis; assay type: cell-based; summary of the method: as §1
U-937 [19] = assay: Induction of apoptosis in human U937 cells assessed as late apoptotic cells at 1 x GI50 concentration incubated for 48 hrs by annexin V-FITC staining based flow cytometry (reference value: 9.82 %); assay type: functional
U-937 [20] = assay: Induction of apoptosis in human U937 cells assessed as viable cells at 5 x GI50 concentration incubated for 48 hrs by annexin V-FITC staining based flow cytometry (reference value: 86.25 %); assay type: functional
U-937 [21] = assay: Induction of apoptosis in human U937 cells assessed as early apoptotic cells at 10 x GI50 concentration incubated for 48 hrs by annexin V-FITC staining based flow cytometry (reference value: 2.78 %); assay type: functional
U-937 [22] = assay: Induction of apoptosis in human U937 cells assessed as late apoptotic cells at 10 x GI50 concentration incubated for 48 hrs by annexin V-FITC staining based flow cytometry (reference value: 9.82 %); assay type: functional
U-937 [23] = assay: Induction of apoptosis in human U937 cells assessed as necrotic cells at 10 x GI50 concentration incubated for 48 hrs by annexin V-FITC staining based flow cytometry (reference value: 1.16 %); assay type: functional
[24] = target: Receptor-type tyrosine-protein kinase FLT3 (Homo sapiens) (UniProt P36888); assay: Inhibition of FLT3-mediated signalling pathway in human U-937 cells assessed as inhibition of AKT phosphorylation upto 20 x GI50 concentration incubated for 6 hrs by western blot analysis; assay type: cell-based; summary of the method: as §1
[25] = target: Receptor-type tyrosine-protein kinase FLT3 (Homo sapiens) (UniProt P36888); assay: Inhibition of FLT3-mediated signalling pathway in human U-937 cells assessed as inhibition of S6RP phosphorylation upto 20 x GI50 concentration incubated for 6 hrs by western blot analysis; assay type: cell-based; summary of the method: as §1

Work on CC(=O)N1CCN(c2ccc(Nc3nccc(-c4cn(C)c5ncccc45)n3)cc2)CC1 yielded a Ki [1] of over 5000 nM, a Ki [2] of 47 nM and a Ki [3] of 54 nM. For the same compound, the GI50 (K562) was over 10000 nM, the Activity (MV4-11 [4]) was 1.74% and the Activity (MV4-11 [5]) was 81.75%. For the same compound, the Activity (MV4-11 [6]) was 79.81%, the Activity (MV4-11 [7]) was 2.13% and the Activity (MV4-11 [8]) was 2.03%. It also gave an Activity (MV4-11 [9]) of 0.86%, an Activity (MV4-11 [10]) of 32.08% and an Activity (U-937 [11]) of 7.98%. The Activity (U-937 [12]) was 2.15%, the Activity (U-937 [13]) was 2.48% and the Activity (U-937 [14]) was 2.63%. The Activity (U-937 [15]) was 10.43%, the Activity (U-937 [16]) was 85.3% and the inhibition [17] was “Active”. For the same compound, the inhibition [18] was “Active”, the Activity (U-937 [19]) was 9.22% and the Activity (U-937 [20]) was 88.11%. It also gave an Activity (U-937 [21]) of 3.06%, an Activity (U-937 [22]) of 12.02% and an Activity (U-937 [23]) of 1.57%. The inhibition [24] was “Active” and the inhibition [25] was “Active”.
